From ChEMBL document CHEMBL2375225, “Structure-activity relationship of 5-chloro-2-methyl-3-(1,2,3,6-tetrahydropyridin-4-yl)-1H-indole analogues as 5-HT(6) receptor agonists” (Eur J Med Chem, 2013)

Key:
[1] = molecular target: T1, 5-hydroxytryptamine receptor 6 (Homo sapiens, UniProt P50406); assay: Partial agonist activity at human 5HT6 receptor expressed in BHK cells assessed as stimulation of cAMP production after 45 minutes relative to control; assay type: functional, cell-based
Method in brief: (§1)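 BHK cells stably transfected with the human 5-HT6 receptor, grown in MEM-α with 10% dialysed heat-inactivated FCS at 37 °C under 5% CO2. Cells were detached with 5 mM EDTA in PBS, seeded at 10,000 cells/well and left to adhere ≥12 h. They were then washed and placed in serum-free MEM-α, exposed to compound for 45 min, washed with PBS, and intracellular cAMP measured by enzyme immunoassay.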

[2] = molecular target: 5-hydroxytryptamine receptor 1B (Rattus norvegicus, UniProt P28564); assay: Displacement of [125I]-iodocyanopindolol from rat 5HT1B receptor
Sequence of 5-hydroxytryptamine receptor 1B (P28564 whole entry): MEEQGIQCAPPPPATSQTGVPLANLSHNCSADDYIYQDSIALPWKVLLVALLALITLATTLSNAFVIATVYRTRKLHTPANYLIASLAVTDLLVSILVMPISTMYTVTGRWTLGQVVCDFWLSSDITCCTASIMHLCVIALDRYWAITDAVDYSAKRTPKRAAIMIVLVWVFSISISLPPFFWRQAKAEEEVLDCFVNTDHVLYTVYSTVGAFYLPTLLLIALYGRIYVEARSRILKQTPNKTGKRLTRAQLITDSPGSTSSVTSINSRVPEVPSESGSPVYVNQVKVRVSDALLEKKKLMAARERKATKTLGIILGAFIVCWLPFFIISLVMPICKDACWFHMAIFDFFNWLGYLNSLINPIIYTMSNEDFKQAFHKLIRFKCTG

[3] = molecular target: Sodium-dependent serotonin transporter (Rattus norvegicus, UniProt P31652); assay: Displacement of [3H]-5-HT from rat SERT
Sequence of Sodium-dependent serotonin transporter (P31652 whole entry): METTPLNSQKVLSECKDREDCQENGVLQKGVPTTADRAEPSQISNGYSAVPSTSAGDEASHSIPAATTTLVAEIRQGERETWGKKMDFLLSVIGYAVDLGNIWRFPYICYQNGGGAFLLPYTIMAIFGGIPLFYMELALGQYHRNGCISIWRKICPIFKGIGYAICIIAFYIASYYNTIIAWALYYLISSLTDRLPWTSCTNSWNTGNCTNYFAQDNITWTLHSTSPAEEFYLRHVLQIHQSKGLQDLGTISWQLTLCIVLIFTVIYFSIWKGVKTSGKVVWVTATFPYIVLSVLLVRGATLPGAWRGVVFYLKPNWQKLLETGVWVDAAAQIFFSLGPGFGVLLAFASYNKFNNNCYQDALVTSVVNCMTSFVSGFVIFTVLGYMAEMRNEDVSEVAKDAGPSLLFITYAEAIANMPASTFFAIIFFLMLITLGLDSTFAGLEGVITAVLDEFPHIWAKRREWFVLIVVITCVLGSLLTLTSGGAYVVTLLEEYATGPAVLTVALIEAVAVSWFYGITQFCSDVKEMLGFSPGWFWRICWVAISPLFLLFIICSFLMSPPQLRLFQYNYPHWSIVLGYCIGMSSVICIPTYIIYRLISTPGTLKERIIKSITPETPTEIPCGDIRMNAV

[4] = molecular target: T1, 5-hydroxytryptamine receptor 6; assay: Displacement of [3H]LSD from human 5HT6 receptor expressed in HEK cell membranes after 1 hr by liquid scintillation counting analysis; design: species or system HEK293
Method in brief: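 Compounds were made up as 1 mM DMSO stocks and diluted in 20 mM HEPES, 0.1% ascorbic acid, pH 7.4. They were incubated 1 h at 37 °C with [3H]LSD (1 nM final) and membranes (23 µg protein) from HEK cells expressing human 5-HT6. Binding was stopped by filtration through GF/B filters presoaked in 0.1% polyethyleneimine, with three buffer washes, then counted by liquid scintillation. Single determination.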

[5] = molecular target: T1, 5-hydroxytryptamine receptor 6; assay: Partial agonist activity at human 5HT6 receptor expressed in BHK cells assessed as stimulation of cAMP production after 45 minutes; assay type: functional, cell-based; method in brief: as §1
[6] = molecular target: 5-hydroxytryptamine receptor 2A (Homo sapiens, UniProt P28223); assay: Displacement of [3H]-ketanserin from human 5HT2A receptor
Sequence of 5-hydroxytryptamine receptor 2A (P28223 whole entry): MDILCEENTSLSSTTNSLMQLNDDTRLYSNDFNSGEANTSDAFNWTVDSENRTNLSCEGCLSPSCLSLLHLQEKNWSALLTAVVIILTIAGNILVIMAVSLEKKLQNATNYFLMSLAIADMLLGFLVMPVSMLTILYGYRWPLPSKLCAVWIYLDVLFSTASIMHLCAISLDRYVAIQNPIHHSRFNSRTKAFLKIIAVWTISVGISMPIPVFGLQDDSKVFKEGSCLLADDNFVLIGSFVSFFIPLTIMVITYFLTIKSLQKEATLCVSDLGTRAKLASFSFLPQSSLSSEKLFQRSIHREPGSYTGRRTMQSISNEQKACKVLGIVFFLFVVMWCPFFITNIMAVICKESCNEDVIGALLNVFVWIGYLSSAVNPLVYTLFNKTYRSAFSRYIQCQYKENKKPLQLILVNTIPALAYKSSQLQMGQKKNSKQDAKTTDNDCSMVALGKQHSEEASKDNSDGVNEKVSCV

[7] = molecular target: T2, 5-hydroxytryptamine receptor 1A (Rattus norvegicus, UniProt P19327); assay: Displacement of [3H]-8-OH-DPAT from rat 5HT1A receptor
T2 sequence (P19327 whole entry): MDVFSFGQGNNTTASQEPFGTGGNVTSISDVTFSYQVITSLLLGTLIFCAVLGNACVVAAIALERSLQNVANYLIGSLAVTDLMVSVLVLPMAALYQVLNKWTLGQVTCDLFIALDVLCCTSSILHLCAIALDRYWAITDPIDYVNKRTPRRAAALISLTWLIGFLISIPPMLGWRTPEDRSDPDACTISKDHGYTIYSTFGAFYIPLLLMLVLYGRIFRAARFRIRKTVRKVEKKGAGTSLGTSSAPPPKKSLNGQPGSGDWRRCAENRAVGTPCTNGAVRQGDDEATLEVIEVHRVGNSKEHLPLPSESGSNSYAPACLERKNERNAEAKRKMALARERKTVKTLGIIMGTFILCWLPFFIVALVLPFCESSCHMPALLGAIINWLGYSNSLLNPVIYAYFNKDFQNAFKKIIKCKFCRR

[8] = Displacement of [3H]-5-HT from calf 5HT1D receptor; design: species or system Bos taurus
[9] = molecular target: T3, 5-hydroxytryptamine receptor 2C (Homo sapiens, UniProt P28335); assay: Displacement of [3H]-mesulergine from human 5HT2C receptor
T3 sequence (P28335 whole entry): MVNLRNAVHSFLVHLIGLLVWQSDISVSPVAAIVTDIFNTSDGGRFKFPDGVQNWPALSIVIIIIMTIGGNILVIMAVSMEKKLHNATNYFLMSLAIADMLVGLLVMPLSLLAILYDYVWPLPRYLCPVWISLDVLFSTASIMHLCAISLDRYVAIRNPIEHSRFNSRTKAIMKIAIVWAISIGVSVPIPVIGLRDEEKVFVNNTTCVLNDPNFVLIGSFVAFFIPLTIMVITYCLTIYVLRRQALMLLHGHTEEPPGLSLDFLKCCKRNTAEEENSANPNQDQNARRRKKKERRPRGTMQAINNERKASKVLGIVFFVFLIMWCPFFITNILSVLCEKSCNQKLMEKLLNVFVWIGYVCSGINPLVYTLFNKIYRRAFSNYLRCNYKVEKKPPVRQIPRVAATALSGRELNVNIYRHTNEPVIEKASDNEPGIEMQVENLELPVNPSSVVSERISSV

[10] = molecular target: 5-hydroxytryptamine receptor 4 (Cavia porcellus, UniProt O70528); assay: Displacement of [3H]-GR113808 from guinea pig 5HT4 receptor
Sequence of 5-hydroxytryptamine receptor 4 (O70528 whole entry): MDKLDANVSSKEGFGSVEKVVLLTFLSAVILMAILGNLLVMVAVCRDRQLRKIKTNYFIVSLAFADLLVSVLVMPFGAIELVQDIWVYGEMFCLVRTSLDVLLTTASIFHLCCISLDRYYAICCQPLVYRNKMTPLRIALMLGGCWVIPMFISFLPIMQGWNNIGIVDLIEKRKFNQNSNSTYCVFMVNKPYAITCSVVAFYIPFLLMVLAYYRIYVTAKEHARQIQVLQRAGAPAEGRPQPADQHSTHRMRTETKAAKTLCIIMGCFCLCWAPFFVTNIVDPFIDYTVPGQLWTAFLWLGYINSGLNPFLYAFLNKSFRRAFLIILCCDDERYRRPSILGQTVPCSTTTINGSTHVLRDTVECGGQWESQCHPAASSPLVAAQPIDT

[11] = molecular target: 5-hydroxytryptamine receptor 7 (Homo sapiens, UniProt P34969); assay: Displacement of [3H]LSD from human 5HT7 receptor
Sequence of 5-hydroxytryptamine receptor 7 (P34969 whole entry): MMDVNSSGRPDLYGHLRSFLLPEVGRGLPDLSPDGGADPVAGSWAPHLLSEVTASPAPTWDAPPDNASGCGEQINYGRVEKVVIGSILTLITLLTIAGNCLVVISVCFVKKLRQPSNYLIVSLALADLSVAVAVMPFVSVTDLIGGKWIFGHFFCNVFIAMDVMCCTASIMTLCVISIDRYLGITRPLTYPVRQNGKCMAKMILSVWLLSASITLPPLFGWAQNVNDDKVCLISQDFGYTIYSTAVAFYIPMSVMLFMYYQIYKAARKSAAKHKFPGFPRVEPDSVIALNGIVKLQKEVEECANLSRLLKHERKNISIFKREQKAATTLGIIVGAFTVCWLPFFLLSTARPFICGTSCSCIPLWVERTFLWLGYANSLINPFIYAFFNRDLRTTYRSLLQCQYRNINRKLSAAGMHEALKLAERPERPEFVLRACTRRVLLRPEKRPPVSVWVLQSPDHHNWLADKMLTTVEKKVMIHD

[12] = Displacement of [3H]-GR65630 from 5HT3 receptor in rat/mouse NG108 cells; assay type: cell-based
[13] = molecular target: T1, 5-hydroxytryptamine receptor 6; assay: Agonist activity at human 5HT6 receptor expressed in BHK cells assessed as stimulation of cAMP production after 45 minutes relative to control; assay type: functional, cell-based; method in brief: as §1
[14] = molecular target: T1, 5-hydroxytryptamine receptor 6; assay: Agonist activity at human 5HT6 receptor expressed in BHK cells assessed as stimulation of cAMP production after 45 minutes; assay type: functional, cell-based; method in brief: as §1
[15] = molecular target: T1, 5-hydroxytryptamine receptor 6; assay: Displacement of [3H]LSD from human 5HT6 receptor expressed in CHO cell membranes after 1 hr by liquid scintillation counting analysis
[16] = molecular target: T1, 5-hydroxytryptamine receptor 6; assay: Antagonist activity at human 5HT6 receptor expressed in human HeLa cells assessed as inhibition of 5HT-induced cAMP accumulation relative to control; assay type: functional, cell-based; design: scale not given: the % may be the effect or the level left

T1 sequence (P50406 whole entry): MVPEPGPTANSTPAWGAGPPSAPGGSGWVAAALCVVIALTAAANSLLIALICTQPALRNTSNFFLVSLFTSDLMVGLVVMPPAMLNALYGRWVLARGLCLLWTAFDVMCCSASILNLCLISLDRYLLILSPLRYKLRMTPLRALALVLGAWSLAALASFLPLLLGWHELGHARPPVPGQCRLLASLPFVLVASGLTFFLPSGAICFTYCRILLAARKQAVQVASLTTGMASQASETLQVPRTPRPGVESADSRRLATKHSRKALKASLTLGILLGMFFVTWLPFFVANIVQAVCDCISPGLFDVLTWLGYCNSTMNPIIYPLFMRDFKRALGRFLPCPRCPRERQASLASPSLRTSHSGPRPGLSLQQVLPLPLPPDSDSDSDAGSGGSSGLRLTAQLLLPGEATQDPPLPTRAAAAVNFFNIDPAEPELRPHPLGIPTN

Row | SMILES | Activity [1] | IC50 [2] | IC50 [3] | IC50 [4] | EC50 [5] | IC50 [6] | IC50 [7] | IC50 [8] | IC50 [9] | IC50 [11] | further results
1 | Cc1[nH]c2ccccc2c1C1=CCNCC1 | 78% | 890 nM | > 1000 nM | 200 nM | 1100 nM | 1500 nM | 5700 nM | 1200 nM | 2900 nM | > 1000 nM | IC50 [10]: 1000 nM; IC50 [12]: 2300 nM
2 | Cc1[nH]c2ccc(-c3ccsc3)cc2c1C1=CCNCC1 | – | 12 nM | > 1000 nM | 700 nM | – | > 1000 nM | > 1000 nM | 33 nM | > 1000 nM | 690 nM | –
3 | Cc1c(C2=CCNCC2)c2cc(Cl)ccc2n1C | – | – | – | 40 nM | – | – | – | – | – | – | –
4 | COc1ccc2[nH]cc(C3=CCNCC3)c2c1 [RU-24969] | – | 6 nM | – | – | – | – | – | 20 nM | – | – | IC50 [12]: > 1000 nM
5 | Cc1[nH]c2ccc(F)cc2c1C1=CCNCC1 | – | 200 nM | 1900 nM | 30 nM | – | 950 nM | > 1000 nM | 160 nM | 700 nM | 3100 nM | Activity [13]: 100%; EC50 [14]: 5.3 nM
6 | Cc1[nH]c2ccc(OC(C)C)cc2c1C1=CCNCC1 | – | – | – | 100 nM | – | – | – | – | – | – | –
7 | CSc1ccc2[nH]c(C)c(C3=CCNCC3)c2c1 | 58% | – | – | 20 nM | 6.6 nM | – | – | – | – | – | –
8 | Cc1[nH]c2ccc([N+](=O)[O-])cc2c1C1=CCNCC1 | 28% | 570 nM | > 1000 nM | 10 nM | 32 nM | 1000 nM | 890 nM | 310 nM | > 1000 nM | > 1000 nM | –
9 | CCCn1c(C)c(C2=CCNCC2)c2cc(Cl)ccc21 | – | – | – | 80 nM | – | – | – | – | – | – | –
10 | C1=C(c2c(-c3ccccc3)[nH]c3ccccc23)CCNC1 | – | > 1000 nM | – | – | – | 50 nM | > 1000 nM | > 1000 nM | 100 nM | – | IC50 [12]: 270 nM
11 | Cc1[nH]c2ccc(OS(=O)(=O)C(F)(F)F)cc2c1C1=CCNCC1 | 65% | 29 nM | > 1000 nM | 50 nM | 32 nM | > 1000 nM | > 1000 nM | 35 nM | 990 nM | 1800 nM | –
12 | Cc1[nH]c2ccc(Oc3ccccc3[N+](=O)[O-])cc2c1C1=CCNCC1 | – | – | – | 9 nM | – | – | – | – | – | – | –
13 | Cc1[nH]c2ccc(NS(=O)(=O)c3ccccc3)cc2c1C1=CCNCC1 | 60% | – | – | – | 21 nM | – | – | – | – | – | IC50 [15]: 29 nM
14 | Cc1c(C2=CCNCC2)c2cc(Cl)ccc2n1S(=O)(=O)c1ccccc1 | – | – | – | – | – | – | – | – | – | – | IC50 [15]: 2 nM; Activity [16]: 0%
15 | N#Cc1ccc2[nH]cc(C3=CCNCC3)c2c1 | 44% | – | – | 20 nM | 130 nM | – | – | – | – | – | –
16 | Cc1[nH]c2ccc(Br)cc2c1C1=CCNCC1 | – | 75 nM | 4800 nM | 10 nM | – | 400 nM | 660 nM | 130 nM | 420 nM | 480 nM | Activity [13]: 100%; EC50 [14]: 2.7 nM
17 | CCn1c(C)c(C2=CCNCC2)c2cc(Cl)ccc21 | – | – | – | 100 nM | – | – | – | – | – | – | –
18 | Cc1[nH]c2ccc(-c3ccccc3)cc2c1C1=CCNCC1 | – | 140 nM | > 1000 nM | 1000 nM | – | > 1000 nM | > 1000 nM | 390 nM | > 1000 nM | 3700 nM | –
